Test results reported in ChEMBL document CHEMBL1821697, “Design and synthesis of brain penetrant selective JNK inhibitors with improved pharmacokinetic properties for the prevention of neurodegeneration” (Bioorg Med Chem Lett, 2011).

Assays:
[1] = molecular target: Mitogen-activated protein kinase 10 (Homo sapiens, UniProt P53779); assay: Inhibition of recombinant JNK3 using ser73 of c-jun as substrate preincubated for 15 mins measured after 60 mins by TR-FRET assay
Method in brief: (§1)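 Recombinant JNK enzyme assay run at 10 µM ATP. IC50 values are means of at least three experiments.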

[2] = molecular target: Mitogen-activated protein kinase 8 (Homo sapiens, UniProt P45983); assay: Inhibition of recombinant JNK1 using ser73 of c-jun as substrate preincubated for 15 mins measured after 60 mins by TR-FRET assay; method in brief: as §1
[3] = molecular target: Mitogen-activated protein kinase 9 (Homo sapiens, UniProt P45984); assay: Inhibition of recombinant JNK2 using ser73 of c-jun as substrate preincubated for 15 mins measured after 60 mins by TR-FRET assay; method in brief: as §1
[4] = Oxidative metabolic stability in mouse liver microsomes assessed as compound remaining at 1 uM after 30 mins; assay type: ADME, Microsome; settings: read-out: Stability
Method in brief: (§2)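 Test compound was incubated with mouse, rat or human liver microsomes for 30 min. The read-out is percent of parent compound remaining.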

[5] = Oxidative metabolic stability in rat liver microsomes assessed as compound remaining at 1 uM after 30 mins; assay type: ADME, Microsome; settings: read-out: Stability; method in brief: as §2
[6] = Oxidative metabolic stability in human liver microsomes assessed as compound remaining at 1 uM after 30 mins; assay type: ADME, Microsome; settings: read-out: Stability; method in brief: as §2
[7] = molecular target: Mitogen-activated protein kinase 14 (Homo sapiens, UniProt Q16539); assay: Inhibition of recombinant p38alpha Thr69/71 of ATF-2 as substrate preincubated for 15 mins measured after 60 mins by TR-FRET assay
[8] = molecular target: Mitogen-activated protein kinase 1 (Homo sapiens, UniProt P28482); assay: Inhibition of recombinant ERK2 using Ser383 of Elk-1 as substrate preincubated for 15 mins measured after 60 mins by TR-FRET assay
[9] = Apparent permeability from apical to basolateral side of MDCK2 cells at 5 uM after 120 mins by LC/MS/MS method; assay type: ADME, cell-based, Canis lupus familiaris, MDCK-II; settings: dog, MDCK
MDR1 = assay: Efflux ratio of permeability across MDCK2 expressing MDR1 at 5 uM after 120 mins by LC/MS/MS method; assay type: ADME, Canis lupus familiaris, MDCK-II; settings: dog, MDCK-MDR1

Mitogen-activated protein kinase 10, sequence (P53779 whole entry): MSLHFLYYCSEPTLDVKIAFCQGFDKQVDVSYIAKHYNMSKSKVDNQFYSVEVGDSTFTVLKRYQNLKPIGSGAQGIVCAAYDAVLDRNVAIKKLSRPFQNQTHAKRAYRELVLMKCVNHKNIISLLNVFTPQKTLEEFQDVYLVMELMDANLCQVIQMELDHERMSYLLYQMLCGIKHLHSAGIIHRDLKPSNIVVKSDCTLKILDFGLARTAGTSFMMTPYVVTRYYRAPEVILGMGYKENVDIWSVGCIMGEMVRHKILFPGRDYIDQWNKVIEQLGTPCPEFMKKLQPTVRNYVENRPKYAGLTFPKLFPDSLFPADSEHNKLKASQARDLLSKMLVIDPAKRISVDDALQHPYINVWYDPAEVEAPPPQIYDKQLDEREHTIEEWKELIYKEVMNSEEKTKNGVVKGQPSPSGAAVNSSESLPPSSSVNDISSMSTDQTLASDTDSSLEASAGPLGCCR
Mitogen-activated protein kinase 9, sequence (P45984 whole entry): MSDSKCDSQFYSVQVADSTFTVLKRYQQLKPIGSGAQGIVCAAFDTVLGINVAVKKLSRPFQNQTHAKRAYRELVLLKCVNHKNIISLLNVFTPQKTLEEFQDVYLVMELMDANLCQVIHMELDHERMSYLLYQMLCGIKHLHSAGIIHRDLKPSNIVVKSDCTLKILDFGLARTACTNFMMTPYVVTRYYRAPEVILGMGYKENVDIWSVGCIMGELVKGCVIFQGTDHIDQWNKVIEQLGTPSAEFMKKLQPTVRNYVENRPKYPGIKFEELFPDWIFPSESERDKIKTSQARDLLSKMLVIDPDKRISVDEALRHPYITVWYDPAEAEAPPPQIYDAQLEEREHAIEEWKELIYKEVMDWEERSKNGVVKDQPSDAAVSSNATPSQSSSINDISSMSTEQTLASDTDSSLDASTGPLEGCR
Mitogen-activated protein kinase 8, sequence (P45983 whole entry): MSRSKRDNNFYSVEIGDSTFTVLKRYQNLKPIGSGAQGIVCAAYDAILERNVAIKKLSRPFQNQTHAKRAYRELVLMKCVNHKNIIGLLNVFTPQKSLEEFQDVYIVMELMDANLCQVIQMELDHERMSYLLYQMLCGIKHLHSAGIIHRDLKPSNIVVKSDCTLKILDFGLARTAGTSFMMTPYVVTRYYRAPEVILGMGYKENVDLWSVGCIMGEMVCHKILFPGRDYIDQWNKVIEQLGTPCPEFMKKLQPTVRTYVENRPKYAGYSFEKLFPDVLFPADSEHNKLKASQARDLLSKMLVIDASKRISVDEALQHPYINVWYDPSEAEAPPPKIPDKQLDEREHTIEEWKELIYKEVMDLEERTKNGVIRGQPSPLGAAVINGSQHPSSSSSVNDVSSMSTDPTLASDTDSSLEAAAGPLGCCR
Mitogen-activated protein kinase 1, sequence (P28482 whole entry): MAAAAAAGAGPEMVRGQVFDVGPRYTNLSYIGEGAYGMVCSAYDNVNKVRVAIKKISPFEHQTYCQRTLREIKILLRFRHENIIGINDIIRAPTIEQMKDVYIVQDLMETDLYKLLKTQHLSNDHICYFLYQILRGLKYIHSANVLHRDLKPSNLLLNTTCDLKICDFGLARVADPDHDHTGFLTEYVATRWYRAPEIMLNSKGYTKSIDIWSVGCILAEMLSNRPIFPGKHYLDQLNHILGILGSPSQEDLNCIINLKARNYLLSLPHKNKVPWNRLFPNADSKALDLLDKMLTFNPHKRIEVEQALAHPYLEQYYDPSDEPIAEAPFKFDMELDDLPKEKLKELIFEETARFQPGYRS
Mitogen-activated protein kinase 14, sequence (Q16539 whole entry): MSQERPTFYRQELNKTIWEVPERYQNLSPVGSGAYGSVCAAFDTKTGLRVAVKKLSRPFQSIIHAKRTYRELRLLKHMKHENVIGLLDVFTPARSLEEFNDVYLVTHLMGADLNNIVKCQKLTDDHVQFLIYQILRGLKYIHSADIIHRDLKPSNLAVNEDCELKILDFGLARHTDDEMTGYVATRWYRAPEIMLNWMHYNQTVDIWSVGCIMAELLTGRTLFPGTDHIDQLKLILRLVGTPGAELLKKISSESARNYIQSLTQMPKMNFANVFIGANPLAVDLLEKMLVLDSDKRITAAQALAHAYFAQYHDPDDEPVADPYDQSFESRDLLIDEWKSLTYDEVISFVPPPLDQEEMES

Structure (SMILES)	IC50 [1] [nM]	IC50 [2] [nM]	IC50 [3] [nM]	remaining at 0.5 h, 1 µM [4] [%]	remaining at 0.5 h, 1 µM [5] [%]	remaining at 0.5 h, 1 µM [6] [%]	IC50 [7] [nM]	IC50 [8] [nM]	Papp A→B at 2 h, 5 µM [9] [×10⁻⁶ cm/s]	efflux ratio at 2 h, 5 µM (MDR1)
N#Cc1csc(NC(=O)Cn2c(=O)ccc3cc(C(F)(F)F)ccc32)c1-c1ncco1	8	4	29	4	2	24				
O=C(Cn1c(=O)ccc2nc(C(F)(F)F)ccc21)Nc1scc(Br)c1-c1ncn[nH]1	14	8	38	35	2	64				
O=C(CN1C(=O)CCc2ccccc21)Nc1scc(Br)c1-c1ncn[nH]1				0	0	24				
N#Cc1csc(NC(=O)Cn2c(=O)ccc3cc(C(F)(F)F)ccc32)c1-c1cscn1	8	2	17	17	8	32				
O=C(Cc1cc(C(F)(F)F)cc2ncccc12)Nc1scc(Br)c1-c1nnc[nH]1	280	178	337	3	16	31				
O=C(Cn1c(=O)ccc2ccc(OC(F)(F)F)cc21)Nc1scc(Br)c1-c1ncn[nH]1	19	11	68	10	26	29				
N#Cc1ccc2ccc(=O)n(CC(=O)Nc3scc(Br)c3-c3ncn[nH]3)c2c1	2	1	10	44	62	59				
O=C(CN1C(=O)CCc2ncccc21)Nc1scc(Br)c1-c1nccs1	15	13	145	0	0	3				
N#Cc1csc(NC(=O)CN2C(=O)CCc3ncccc32)c1-c1nccs1	11	10	62	7	1	16				
N#Cc1csc(NC(=O)CN2C(=O)CCc3ncccc32)c1-c1nc[nH]n1	6	5	18	84	81	80				
O=C(Cc1cccc2ncc(C(F)(F)F)cc12)Nc1scc(Br)c1-c1nc[nH]n1	52	21	164	3	20	37				
O=C(Cn1c(=O)ccn2nccc12)Nc1scc(Br)c1-c1ncn[nH]1	8	8	74	50	71	72				
O=C(Cc1ccc(C(F)(F)F)c2ncccc12)Nc1scc(Cl)c1-c1ncn[nH]1	183	81	24	3	1	32				
O=C(Cc1ccc(F)c2cnccc12)Nc1scc(Br)c1-c1ncn[nH]1	24	16	68	34	5	44				
O=C(Cn1c(=O)ccc2c(C(F)(F)F)cccc21)Nc1scc(Br)c1-c1ncn[nH]1	71	31	193	27	1	49				
Cn1cnc(-c2c(Br)csc2NC(=O)CN2C(=O)CCc3ncccc32)n1	3	1	13	33	37	46				
N#Cc1csc(NC(=O)Cn2c(=O)ccc3cc(C(F)(F)F)ccc32)c1-c1nccs1	9	7	53	52	76	75				
N#Cc1ccc2c(ccc(=O)n2CC(=O)Nc2scc(Br)c2-c2ncn[nH]2)c1	2	1	10	60	46	69	> 50000	> 50000	3.43	4.18
O=C(Cn1c(=O)ccn2nc(C(F)(F)F)cc12)Nc1scc(Br)c1-c1ncn[nH]1	14	3	36	3	42	48				
O=C(Cn1c(=O)ccc2cnc(C(F)(F)F)cc21)Nc1scc(Br)c1-c1ncn[nH]1	6	4	21	43	43	77				
O=C(Cn1c(=O)ccc2cc(OC(F)(F)F)ccc21)Nc1scc(Br)c1-c1ncn[nH]1	6	2	12	16	39	64				
O=C(Cn1c(=O)ccc2ccc(C(F)(F)F)cc21)Nc1scc(Br)c1-c1ncn[nH]1	9	6	21	29	25	44				
O=C(CN1C(=O)CCc2ncccc21)Nc1scc(Br)c1-c1ncco1	6	7	66	0	0	11				
O=C(Cc1cc(F)cc2ncccc12)Nc1scc(Br)c1-c1ncn[nH]1	41	14	140	5	18	42				
O=C(Cn1c(=O)ccc2cnccc21)Nc1scc(Br)c1-c1ncn[nH]1	7	4	8	51	60	85				
O=C(Cc1cccc2ncc(F)cc12)Nc1scc(Br)c1-c1nc[nH]n1	30	17	92	2	17	39				
